From PubChem
INS promoter act: activators of insulin promoter-driven GFP, primary screen, imaging, TRM-6 cells, eGFP reporter, cell count; activation, % at 2 µM; actives 0.81% (n = 130,000); plate-scaled: unstimulated 0, stimulated control 100;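 active = activation at 2 µM above a set limit, confirmed on inspection of the cell images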;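 also: share of cells whose green reporter signal exceeds an intensity cutoff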
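System: human fetal islet-derived TRM-6 cells with tamoxifen-inducible insulin promoter–eGFP reporter; input: seeding density of 1,000 cells per well; buffer or medium: Low-glucose (5.5 mM) medium with tamoxifen; incubation: compound exposure 48 h, 37 °C; measured by: high-content imaging of fixed cells with Hoechst nuclear stain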
The depositor's hits bear a star. Many of the other results were omitted from the sample, so hits are more common in it than they were.

SMILES	INS promoter act
CS(=O)(=O)Nc1ccccc1C(=O)N1CCN(c2ccccc2)CC1	-4
N#C/C(=C/c1ccncc1)c1nc2ccccc2s1	128
CC(Oc1ccc(C(=O)NCCc2ccccc2)cc1)C(=O)O (centres undefined)	0
Cc1ccccc1-c1nc(CS(=O)(=O)CC(=O)Nc2cc(F)ccc2F)c(C)o1	0
Cc1cccc(NC(=O)C(=O)NCCCN2CCOCC2)c1	3
Cn1nc(N)nc1N1CCN(c2ccc(F)cc2)CC1	-7
CCOC(=O)/C=c1\s/c(=C\c2ccc3cc(OC)ccc3c2)c(=O)n1CC(=O)NCc1ccc2c(c1)OCO2	335*
O=C(CCCn1c(SCC(=O)NCCc2ccccc2)nc2ccccc2c1=O)NCC1CCCO1 (centres undefined)	0
O=C(Cc1ccccc1)N/N=C/c1ccc(-c2ccc([N+](=O)[O-])cc2)o1	0
Cc1sc2ncnc(N3CCC(C(=O)Oc4cccc(Cl)c4Cl)CC3)c2c1C	0
O=C(COc1ccc(S(=O)(=O)N2CCCC2)cc1Cl)NCc1ccc2c(c1)OCO2	-5
Cc1ccc2nsnc2c1S(=O)(=O)NCc1ccc2c(c1)OCO2	0
N=C1SCC(=O)N1c1ncc(Cc2cccc(Cl)c2)s1	408*
Cc1cccnc1NC(=O)COc1ccc2oc3c(c2c1)CCCC3	433*
COc1ccccc1NC(=O)CC1C(=O)NCCN1C(=O)Nc1ccccc1 (centres undefined)	0
CCCS(=O)(=O)c1nc(S(=O)(=O)c2ccc(C)cc2)c(N2CCc3ccccc3C2)s1	0
CCOC(=O)C1(CC)NC(c2cccc(F)c2)C2C(=O)N(CC)C(=O)C21 (centres undefined)	-5
CCCCC(=O)N(CCOC)c1nnc(-c2ccc(OC)cc2)s1	3
Cc1cc(C)n(-c2nc(Nc3ccccc3)nc(-n3nc(C)cc3C)n2)n1	-6
CCn1c(SCC(=O)N2c3ccccc3Sc3ccc(Cl)cc32)nc2c1c(=O)n(C)c(=O)n2C	-100
CCC(=O)N(Cc1ccco1)c1nc(-c2ccccc2)cs1	136*
N#Cc1c(N)nc2c(c1-c1ccncc1)CCCCCC2	450*
C=CCNc1sc(C(=O)c2ccccc2)c(N)c1-c1nc2ccccc2s1	2
CCOC(=O)C(NC(=O)c1ccc(OC)cc1)(OCC1(CC)COC1)C(F)(F)F (centres undefined)	-7
O=C(COc1ccc(Cl)cc1)NCc1cn2cc(Cl)ccc2n1	-3
SMILES	INS promoter act
CC1Cc2cc(/C(O)=C3/C(=O)C(=O)N(CCN4CCOCC4)C3c3cccc(O)c3)ccc2O1 (centres undefined)	467*
Cc1nn(C)c(Cl)c1CN1CCCC(CO)(Cc2cccc(Cl)c2)C1 (centres undefined)	0
CCc1c(C)sc(NC(=O)C2CCCO2)c1C#N (centres undefined)	43
c1ccc2nc3c(nc2c1)[nH]c1ccccc13	300*
COC(=O)c1cc(C(=O)c2ccc(C(C)(C)C)cc2)c[nH]1	0
CCn1c(=O)c2ccccc2n2c(SCC(=O)NCc3cccs3)nnc12	136*
CCOC(=O)C1=C(CSc2nc(C)cc(C)c2C#N)OC(N)=C(C#N)C1c1ccccc1 (centres undefined)	3
Cc1cc(Nc2ccc3c(c2)OCCO3)c2cccc(C)c2n1	0
CCS(=O)(=O)c1ccc(-c2csc(-c3ccccc3)n2)c(Cl)c1Cl	-5
O=C(O)C1C2C=CC(C2)C1C(=O)Nc1cccc(F)c1 (centres undefined)	-5
CC(=O)Nc1nc(C)nc(C)c1C(C)=O	129*
O=C(O)Cc1ccc(-n2cccc2)cc1	-9
Cc1ccc(S(=O)(=O)Nc2ccc(S(=O)(=O)NC(C)(C)C)cc2)cc1	8
COc1ccc(/C=C(\NC(=O)c2ccc([N+](=O)[O-])cc2)C(=O)N2CCOCC2)cc1	0
COC(=O)c1ccc2c(=O)n(CC3CCCO3)c(SCC(=O)NCCc3ccc(S(N)(=O)=O)cc3)nc2c1 (centres undefined)	7
CC(C)(C)c1ccc(S(=O)(=O)N2CCN(c3ncccn3)CC2)cc1	267*
COc1ccc(CNC(=O)Cc2nn(C)c(=O)c3ccccc23)cc1	3
COc1cc(C(=O)NCc2nnc(SCC(=O)Nc3nccs3)o2)cc(OC)c1OC	144
COCCN1CCN(c2cc(-c3ccccc3)nc3cc(-c4cccc(F)c4)nn23)CC1	-7
CCC1=Nc2cc(C(=O)O)ccc2Sc2ccccc21	-2
Cc1ncc([N+](=O)[O-])n1Cc1ccc(Br)cc1	0
CC(C)(C)Nc1nc(NC(C)(C)C)nc(-n2ccnc2)n1	348
COc1ccc(OCC(=O)NCCc2c[nH]c3ccccc23)cc1	7
CC(Nc1[nH]c(=O)n(C)c(=O)c1N=O)c1ccccc1 (centres undefined)	0
COc1ccc(CCn2c(-n3nc(C)cc3C)nc3c2c(=O)[nH]c(=O)n3C)cc1	-5
SMILES	INS promoter act
O=[N+]([O-])c1cccc(/C=N/Nc2cc(Cl)nc(-c3ccccc3)n2)c1	-7
Cc1ccc(C)c(NC(=O)Cn2nc([N+](=O)[O-])c(Br)c2C)c1	0
COCCn1c(-c2ccc(-c3ccc([N+](=O)[O-])cc3Br)o2)nc2c1c(=O)[nH]c(=O)n2CC(C)C	114
Cc1ccnc(N2CCN(c3c4c(c(C#N)c5nc6ccccc6n35)CCC4)CC2)c1	-86
CC(C)Cn1c(=O)c(C2=NS(=O)(=O)c3ccccc3N2)c(O)c2ccccc21	5
O=C(COC(=O)c1cccc(S(=O)(=O)N2CCc3ccccc32)c1)NC1CCS(=O)(=O)C1 (centres undefined)	5
COc1cc(-c2nc(Cc3c(F)cccc3Cl)no2)cc(OC)c1OC	-70
O=C(O)/C=C/C(=O)Nc1ccc(NC(=O)c2ccccc2)c(Cl)c1	8
CC(C)(C)C(=O)Nc1nc(C2CCCN2S(=O)(=O)c2ccc(Cl)cc2)cs1 (centres undefined)	-3
CC(Sc1nc2cc([N+](=O)[O-])ccc2n1-c1cccc(C(F)(F)F)c1)C(=O)NC(N)=O (centres undefined)	0
O=C1c2ccccc2C(=O)c2c1oc(C(F)(F)F)c2C(=O)c1ccccc1	0
CC(Oc1ccccc1)C(=O)Nc1ccc(C(N)=O)cc1 (centres undefined)	174*
CN(C)S(=O)(=O)c1ccc2oc(SCC(N)=O)nc2c1	0
Cc1ccc(Nc2nc(Oc3ccc(=O)[nH]n3)nc(N(C)C)n2)cc1	-80
COc1ccc(CCNC2CC(=O)N(N(C)C)C2=O)cc1OC (centres undefined)	-3
CN1CC(=O)N(CC(=O)Nc2cccc(S(=O)(=O)N3CCOCC3)c2)C1=O	-65
O=C(N/N=C1\CC2CC=CC12)c1ccc(O)cc1 (centres undefined)	407*
CCCn1nnc(NC(=O)c2ccc(OCC)c(Cl)c2)n1	623*
O=C(NCc1ccco1)c1ccc(-c2ccccc2Cl)o1	-7
CCN(CC)C(=O)c1ccc(C)c(Br)c1	356
CCOC(=O)C1C(=O)CC(O)(c2ccccc2)CC1c1ccccc1 (centres undefined)	143*
CCC(CO)NCc1ccc2c(c1)n(C)c(=O)n2C (centres undefined)	6
O=C(/C=C\c1cccs1)c1c(O)ccc2ccc(=O)oc12	-7
